Results taken from publication PMC8485890 (Hepatology Communications, 2021).

Tests used:
[1] = system: extracellular DNA and MIG30 staining in the liver; test: Enzymatic removal of DNA and MIG30 staining from the injured liver; type: in vivo, mouse; conditions: APAP-treated mice, MIG30-TAMRA 20 µg; hyaluronidase 1,000 U or heparinase III 100 µg i.v.; up to 10 minutes
In short: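 Fasted mice received APAP (dissolved in warm saline) by oral gavage. They then received i.v. Sytox green and 20 µg TAMRA-labelled peptide. Next they were given i.v. hyaluronidase (1,000 U) or heparinase III (100 µg); DNase 1 (1,000 U) was given similarly. Mean fluorescence intensity of DNA and peptide in liver was followed by confocal intravital microscopy for up to 10 minutes.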

bacterial DNA = bacterial DNA present in skin injury; cited from earlier work
[2] = system: APAP-induced liver injury; conditions: reducing agent; cited from earlier work
neutrophils in the liver = test: Neutrophil recruitment to the liver; type: in vivo, mouse (LysM-eGFP); conditions: APAP-treated LysM-eGFP mice, time course
In short: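 LysM-eGFP mice were fasted and given oral APAP in warm saline. Neutrophils were counted in the liver by their GFP signal using confocal intravital microscopy over the injury time course. Extracellular DNA was visualised with i.v. Sytox green (2 µL of 5 mM). Groups had at least five mice, with experiments repeated at least twice. Data are mean ± SEM.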

C57BL/6J mice = test: Survival of mice after APAP overdose; type: in vivo, mouse (C57BL/6J); conditions: APAP 600 mg/kg oral gavage, within 24 hours
In short: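 Fasted C57BL/6J mice were dosed by oral gavage with APAP dissolved in warm saline, at several doses including 600 mg/kg, and survival was tracked (n ≥ 9 per group). In the 24-h treatment arm, peptide was given intravenously at 100 µg/dose, 6, 12 and 18 h after APAP.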

[3] = system: pro-inflammatory mediators in liver and serum; test: Cytokine/chemokine ELISA in liver lysates and serum of APAP-treated mice; type: in vivo, mouse; conditions: APAP 600 mg/kg, as early as 6 hours
In short: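 Fasted mice received APAP (600 mg/kg) dissolved in warm saline by oral gavage; controls received vehicle. TNF-α, CXCL1, CXCL2 and CXCL6 were measured by ELISA in liver lysates and serum over a time course after overdose. Groups had at least five mice, and experiments were run at least twice. Data are mean ± SEM, compared by one-way ANOVA.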

[4] = system: liver of APAP-treated mice; test: Serum ALT; type: in vivo, mouse; conditions: APAP 600 mg/kg oral gavage; 6 to 36 hours after overdose
In short: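 Fasted mice received APAP 600 mg/kg, dissolved in warm saline, by oral gavage. Hepatocyte necrosis was followed over time by serum ALT, and liver sections were examined by H&E histopathology. Groups had at least five mice, and each experiment was done at least twice. Data are mean ± SEM, analysed by t test or one-way ANOVA.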

[5] = system: myeloperoxidase (MPO) activity in liver; test: MPO activity in liver lysates; type: in vivo, mouse; conditions: APAP-treated C57BL/6J mice
In short: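 MPO activity was measured in liver lysates as an estimate of neutrophil infiltration. C57BL/6J mice were fasted, then dosed with APAP in warm saline by oral gavage. Treatment arms received 100 µg peptide i.v. at 6, 12 and 18 h after overdose. Groups had at least five mice, and each experiment was run at least twice. Data are mean ± SEM, compared by t test or one-way ANOVA.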

liver = test: Histopathology of liver sections; type: in vivo, mouse; conditions: APAP 600 mg/kg, H&E-stained liver sections, up to 24 hours
In short: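 APAP (600 mg/kg) was given in warm saline by oral gavage to fasted mice. Livers were taken at times up to 24 h. Necrotic areas were scored on sections stained with hematoxylin and eosin. Groups had at least five mice, and experiments were repeated at least twice. Data are mean ± SEM.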

[6] = cited from earlier work

hyaluronidase
removal of MIG30 staining from liver by glycosidase [1]: Neither the DNA nor the MIG30 staining were significantly removed

CXCL10: chemokine CXCL10
binding to bacterial DNA (bacterial DNA): bind to bacterial DNA

CXCL11: chemokine CXCL11
binding to bacterial DNA (bacterial DNA): bind to bacterial DNA

CC(=O)N[C@@H](CS)C(=O)O [N‐acetylcysteine]
effect on APAP-induced liver injury and inflammation [2]: effective only if given soon after the APAP challenge or as a pretreatment

CC(=O)Nc1ccc(O)cc1 [APAP, Acetaminophen]
neutrophil infiltration in the liver (neutrophils in the liver): profound neutrophil infiltration was observed between 12 and 36 hours after injury, which was maximal at the 24‐hour timepoint
mortality (C57BL/6J mice): 40%
CXCL1 produced in the liver [3]: significant amounts
CXCL2 produced in the liver [3]: significant amounts
CXCL6 produced in the liver [3]: significant amounts
TNF-α produced in the liver [3]: significant amounts
liver damage (serum ALT levels) [4]: significant liver damage as early as 6 hours after APAP intoxication and up to 36 hours after the overdose
neutrophils in liver by MPO assay [5]: presence of neutrophils predominantly 24 hours after APAP treatment
hepatic necrosis (histopathology) (liver): extensive hepatic necrosis

KKVLKVRKAQRSRQKKTT [control peptide]
GAG binding [6]: poor GAG affinity

B1: heparinase: Heparinase III produced and provided by A. Kungl (protein, UniProt Q59289 25-659, looked up)
Heparin-sulfate lyase: QSSSITRKDFDHINLEYSGLEKVNKAVAAGNYDDAAKALLAYYREKSKAREPDFSNAEKPADIRQPIDKVTREMADKALVHQFQPHKGYGYFDYGKDINWQMWPVKDNEVRWQLHRVKWWQAMALVYHATGDEKYAREWVYQYSDWARKNPLGLSQDNDKFVWRPLEVSDRVQSLPPTFSLFVNSPAFTPAFLMEFLNSYHQQADYLSTHYAEQGNHRLFEAQRNLFAGVSFPEFKDSPRWRQTGISVLNTEIKKQVYADGMQFELSPIYHVAAIDIFLKAYGSAKRVNLEKEFPQSYVQTVENMIMALISISLPDYNTPMFGDSWITDKNFRMAQFASWARVFPANQAIKYFATDGKQGKAPNFLSKALSNAGFYTFRSGWDKNATVMVLKASPPGEFHAQPDNGTFELFIKGRNFTPDAGVFVYSGDEAIMKLRNWYRQTRIHSTLTLDNQNMVITKARQNKWETGNNLDVLTYTNPSYPNLDHQRSVLFINKKYFLVIDRAIGEATGNLGVHWQLKEDSNPVFDKTKNRVYTTYRDGNNLMIQSLNADRTSLNEEEGKVSYVYNKELKRPAFVFEKPKKNAGTQNFVSIVYPYDGQKAPEISIRENKGNDFEKGKLNLTLTINGKQQLVLVP
removal of MIG30 staining from liver by glycosidase [1]: Neither the DNA nor the MIG30 staining were significantly removed

B2: CXCL9: full-length chemokine CXCL9 (protein, UniProt Q07325 1-125, looked up)
chain: MKKSGVLFLLGIILLVLIGVQGTPVVRKGRCSCISTNQGTIHLQSLKDLKQFAPSPSCEKIEIIATLKNGVQTCLNPDSADVKELIKKWEKQVSQKKKQKNGKKHQKKKVLKVRKSQRSRQKKTT
modifications: full-length
binding to bacterial DNA (bacterial DNA): bind to bacterial DNA
